One block for each compound: values may come before it.
How the values were obtained:
Assay type in all cases: functional
Bacillus subtilis = test: Minimum inhibitory concentration of salt was tested against Bacillus subtilis at 0.1 M NaH2PO4 adjusted to pH 7.0
Pseudomonas aeruginosa [1] = test: Minimum inhibitory concentration of salt was tested against Pseudomonas aeruginosa at 0.1 M NaH2PO4 adjusted to pH 7.0
Pseudomonas aeruginosa [2] = test: Sterilization time for contact germicidal efficiency (CGE) of salt was tested against at Pseudomonas aeruginosa at pH 7.0, concentration 1026 ppm
Pseudomonas aeruginosa [3] = test: Sterilization time for contact germicidal efficiency (CGE) of salt was tested against at Pseudomonas aeruginosa at pH 8.0, concentration 1008 ppm
Pseudomonas aeruginosa [4] = test: Sterilization time for contact germicidal efficiency (CGE) of salt was tested against at Pseudomonas aeruginosa at pH 6.0, concentration 1009 ppm
Staphylococcus aureus [5] = test: Sterilization time for contact germicidal efficiency (CGE) of salt was tested against Staphylococcus aureus at pH 7.0, concentration 1026 ppm
Streptococcus pyogenes [6] = test: Minimum inhibitory concentration of salt was tested against Streptococcus pyogenes aureus at 0.1 M NaH2PO4 adjusted to pH 7.0
Streptococcus pyogenes [7] = test: Sterilization time for contact germicidal efficiency (CGE) of salt was tested against at Streptococcus pyogenes at pH 6.0, concentration 1009 ppm
Staphylococcus aureus [8] = test: Minimum inhibitory concentration of salt was tested against Staphylococcus aureus aureus at 0.1 M NaH2PO4 adjusted to pH 7.0
Outline: (§1)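 Bacteria grown 18-20 h at 37 °C in tryptose phosphate broth, adjusted to OD650 0.01, then diluted into double-strength medium to about 2 × 10^5 viable organisms/mL. Compound in 0.1 M NaH2PO4 pH 7.0 was serially twofold diluted into sterile water and added 1:1 to the cultures. MIC read after 18-20 h at 37 °C, with viability, sterility and buffer controls.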

Staphylococcus aureus [9] = test: Sterilization time for contact germicidal efficiency (CGE) of salt was tested against at Staphylococcus aureus at pH 7.0, concentration 1026 ppm
Staphylococcus aureus [10] = test: Sterilization time for contact germicidal efficiency (CGE) of salt was tested against at Staphylococcus aureus at pH 8.0, concentration 1008 ppm
Streptococcus pyogenes [11] = test: Sterilization time for contact germicidal efficiency (CGE) of salt was tested against at Streptococcus pyogenes at pH 8.0, concentration 1008 ppm
Staphylococcus aureus [12] = test: Sterilization time for contact germicidal efficiency (CGE) of salt was tested against at Staphylococcus aureus at pH 6.0, concentration 1009 ppm
Streptococcus pyogenes [13] = test: Sterilization time for contact germicidal efficiency (CGE) of salt was tested against at Streptococcus pyogenes at pH 7.0, concentration 1026 ppm
Salmonella typhimurium [14] = test: (§2) Minimum inhibitory concentration of salt was tested against Salmonella Typhimurium […] at 0.1 M NaH2PO4 adjusted to pH 7.0; conditions: Salmonella enterica
Pseudomonas aeruginosa [15] = test: Sterilization time for contact germicidal efficiency (CGE) of salt was tested against at Pseudomonas aeruginosa at pH 7.0, concentration 1035.9 ppm
Outline: (§3)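 Test solutions of the quaternary salt in buffer stood 30 min at room temperature. 0.2 mL of overnight broth culture was added to 5 mL of solution. Inocula: S. aureus ATCC 6538 6-8 × 10^6 cfu/mL, P. aeruginosa ATCC 9027 12-13 × 10^6/mL, S. pyogenes ATCC 19615 5 × 10^6 cfu/mL. At 0.5-30 min intervals a loop was subcultured into nutrient broth and incubated 7 days at 37 °C. Sterilization time is the first interval giving no growth.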

Staphylococcus aureus [16] = test: Sterilization time for contact germicidal efficiency (CGE) of salt was tested against Staphylococcus aureus at pH 7.0, concentration 1035.9 ppm; outline: as §3
Streptococcus pyogenes [17] = test: Sterilization time for contact germicidal efficiency (CGE) of salt was tested against at Streptococcus pyogenes at pH 7.0, concentration 1035.9 ppm
Outline: (§4)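 Streptococcus pyogenes ATCC 19615 overnight culture, 5 × 10^6 cfu/mL; 0.2 mL into 5 mL test solution of salt in buffer, left 30 min at room temperature beforehand. At timed intervals (0.5 to 30 min), a 3-mm loop was transferred to sterile nutrient broth and incubated at 37 °C for 7 days. Sterilization time is the shortest interval without growth; buffer-only and viability controls were run.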

Salmonella typhimurium [18] = test: as §2; conditions: Salmonella enterica; outline: as §1; remark: listed apart in the source
Pseudomonas aeruginosa [19] = test: Sterilization time for contact germicidal efficiency (CGE) of salt was tested against at Pseudomonas aeruginosa at pH 7.0, concentration 896.0 ppm; outline: as §3
Pseudomonas aeruginosa [20] = test: Sterilization time for contact germicidal efficiency (CGE) of salt was tested against at Pseudomonas aeruginosa at pH 8.0, concentration 1013 ppm
Outline: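 Pseudomonas aeruginosa ATCC 9027 overnight broth culture (12-13 × 10^6 organisms/mL); 0.2 mL added to 5 mL buffered salt solution held 30 min at room temperature. At intervals from 0.5 to 30 min, a 3-mm loop was subcultured into nutrient broth and incubated at 37 °C for 7 days. Sterilization time is the shortest interval whose subculture gave no growth.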

Pseudomonas aeruginosa [21] = test: Sterilization time for contact germicidal efficiency (CGE) of salt was tested against at Pseudomonas aeruginosa at pH 6.0, concentration 1016 ppm; outline: as §3
Pseudomonas aeruginosa [22] = test: Sterilization time for contact germicidal efficiency (CGE) of salt was tested against at Pseudomonas aeruginosa at pH 7.0, concentration 1010 ppm; outline: as §3
Pseudomonas aeruginosa [23] = test: Sterilization time for contact germicidal efficiency (CGE) of salt was tested against at Pseudomonas aeruginosa at pH 7.0, concentration 1010.9 ppm; outline: as §3
Staphylococcus aureus [24] = test: Sterilization time for contact germicidal efficiency (CGE) of salt was tested against Staphylococcus aureus at pH 7.0, concentration 1010.9 ppm; outline: as §3
Streptococcus pyogenes [25] = test: Sterilization time for contact germicidal efficiency (CGE) of salt was tested against at Streptococcus pyogenes at pH 6.0, concentration 1016 ppm; outline: as §4
Streptococcus pyogenes [26] = test: Sterilization time for contact germicidal efficiency (CGE) of salt was tested against at Streptococcus pyogenes at pH 7.0, concentration 1010 ppm; outline: as §4
Streptococcus pyogenes [27] = test: Sterilization time for contact germicidal efficiency (CGE) of salt was tested against at Streptococcus pyogenes at pH 7.0, concentration 1010.9 ppm; outline: as §4
Staphylococcus aureus [28] = test: Sterilization time for contact germicidal efficiency (CGE) of salt was tested against Staphylococcus aureus at pH 7.0, concentration 896.0 ppm; outline: as §3
Staphylococcus aureus [29] = test: Sterilization time for contact germicidal efficiency (CGE) of salt was tested against at Staphylococcus aureus at pH 7.0, concentration 1010 ppm
Outline: (§5)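 Staphylococcus aureus ATCC 6538, overnight broth culture at 6-8 × 10^6 cfu/mL; 0.2 mL inoculated into 5 mL of buffered quaternary salt solution pre-held 30 min at room temperature. Loop subcultures (3 mm) taken at 0.5-30 min intervals into nutrient broth, incubated at 37 °C for 7 days and read daily. The endpoint is the earliest time giving a growth-free subculture.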

Staphylococcus aureus [30] = test: Sterilization time for contact germicidal efficiency (CGE) of salt was tested against at Staphylococcus aureus at pH 8.0, concentration 1013 ppm; outline: as §5
Streptococcus pyogenes [31] = test: Sterilization time for contact germicidal efficiency (CGE) of salt was tested against at Streptococcus pyogenes at pH 7.0, concentration 896.0 ppm; outline: as §4
Streptococcus pyogenes [32] = test: Sterilization time for contact germicidal efficiency (CGE) of salt was tested against at Streptococcus pyogenes at pH 8.0, concentration 1013 ppm; outline: as §4
Staphylococcus aureus [33] = test: Sterilization time for contact germicidal efficiency (CGE) of salt was tested against at Staphylococcus aureus at pH 6.0, concentration 1016 ppm; outline: as §5

SMILES: CCCCCCCCCCCC(=O)OC[N+]12CCN(CC1)CC2.[Cl-]
- MIC (Bacillus subtilis): 32.8 µg/mL
- MIC (Pseudomonas aeruginosa [1]): 1050 µg/mL
- Time (Pseudomonas aeruginosa [2]): 3 min
- Time (Pseudomonas aeruginosa [3]): 4 min
- Time (Pseudomonas aeruginosa [4]): 0.5 min
- Time (Staphylococcus aureus [5]): 0.5 min
- MIC (Streptococcus pyogenes [6]): 32.8 µg/mL
- Time (Streptococcus pyogenes [7]): 0.5 min
- MIC (Staphylococcus aureus [8]): 65.5 µg/mL
- Time (Staphylococcus aureus [9]): 0.5 min
- Time (Staphylococcus aureus [10]): 0.5 min
- Time (Streptococcus pyogenes [11]): 3 min
- Time (Staphylococcus aureus [12]): 7 min
- Time (Streptococcus pyogenes [13]): 0.5 min
- MIC (Salmonella typhimurium [14]): 524 µg/mL

- MIC (Salmonella typhimurium [18]): 1060 µg/mL
SMILES: CCCCCCCC(=O)OC[n+]1ccccc1.[Cl-]
- Time (Pseudomonas aeruginosa [15]): >30 min
- Time (Staphylococcus aureus [16]): >30 min
- Time (Streptococcus pyogenes [17]): >30 min

- MIC (Pseudomonas aeruginosa [1]): 512 µg/mL
SMILES: CCCCCCCCCCCC(=O)OC[n+]1ccccc1.[Cl-]
- Time (Pseudomonas aeruginosa [19]): 0.5 min
- Time (Pseudomonas aeruginosa [20]): 2 min
- Time (Pseudomonas aeruginosa [21]): 0.5 min
- Time (Pseudomonas aeruginosa [22]): 0.5 min
- Time (Pseudomonas aeruginosa [23]): 0.5 min
- Time (Staphylococcus aureus [24]): 0.5 min
- Time (Streptococcus pyogenes [25]): 0.5 min
- Time (Streptococcus pyogenes [26]): 0.5 min
- Time (Streptococcus pyogenes [27]): 0.5 min
- Time (Staphylococcus aureus [28]): 0.5 min
- Time (Staphylococcus aureus [29]): 0.5 min
- Time (Staphylococcus aureus [30]): 0.5 min
- Time (Streptococcus pyogenes [31]): 0.5 min
- Time (Streptococcus pyogenes [32]): 7 min
- Time (Staphylococcus aureus [33]): 1 min
